Measured values from publication PMC8809242 (Acta Pharmacologica Sinica, 2022).

Assays:
[1] = system: NF-κB-dependent transcription (GR transrepression); assay type: cell-based; settings: Homo sapiens, HeLa, read-out: IC50, NF-κB Luc transrepression
Outline: (§1)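 HeLa cells grown 24 h in 5% CSS DMEM, then lipofected for 24 h with 71 ng GRα, 5 ng Renilla, and 24 ng reporter (NF-κB-Luc or 5×AP-1-Luc). Cells were stimulated with TNF-α 5 ng/mL (NF-κB) or PMA 1 ng/mL (AP-1) plus test compound. Lysates were read by dual firefly/Renilla luciferase.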

[2] = system: AP-1-dependent transcription (GR transrepression); assay type: cell-based; settings: Homo sapiens, HeLa, read-out: IC50, AP-1 Luc transrepression
Outline: as §1

GR = GR nuclear translocation, confocal microscopy in A549 cells; assay type: cell-based, human; settings: 10 μM, 2 h
RAW264.7 cells [3] = assay type: cell-based, mouse; settings: 10 μM with 20 ng/mL LPS overnight
RAW264.7 cells [4] = assay: Real-time quantitative PCR in LPS-stimulated RAW264.7 cells; assay type: cell-based, mouse; settings: RAW264.7, 20 ng/mL LPS, 10 μM, 18 h
Outline: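 Mouse RAW264.7 macrophages (1 × 10^6 per well) were cultured 24 h in 3% CSS DMEM. They were then co-treated with 20 ng/mL LPS and 10 μM test compound for 18 h. Total RNA was reverse-transcribed and target transcripts were measured by SYBR Green qPCR, with GAPDH normalisation and 2^−ΔΔCt relative quantitation.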

AR = assay type: cell-based, human; settings: various concentrations, 72 h; 10 nM DHT = 100%
PR = PR selectivity, ARR3tk-luciferase reporter in PC3 cells transfected with hPR; assay type: cell-based, human; settings: various concentrations, 16 h; 10 nM progesterone = 100%
Outline: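 PR counter-screen in PC3 cells: 1 × 10^4 cells/well in 3% CSS DMEM for 24 h. Lipofection for 24 h with 50 ng hPR, 50 ng ARR3tk-luciferase, and 5 ng Renilla per well. Then 16 h exposure to 10 nM progesterone or test compound, and luciferase measurement.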

MR = MR selectivity, MMTV luciferase reporter in 293T cells transfected with pCMV-hMR; assay type: cell-based, human; settings: various concentrations, 16 h; 10 nM aldosterone = 100%
Outline: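 Human MR counter-screen. 293T cells were seeded at 1 × 10^4 cells/well in 3% CSS DMEM for 24 h. They were then lipofected for 24 h with 71 ng pCMV-hMR, 24 ng pGL4.36 MMTV-luc2P, and 5 ng Renilla. Next they were treated for 16 h with 10 nM aldosterone or test compound. Firefly luciferase read-out.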

Row | Structure (SMILES) | IC50 [1] | IC50 [2] | GR nuclear translocation (GR) | number of repressed genes (RNA-seq) (RAW264.7 cells [3]) | SOCS3 mRNA regulation (Q-PCR) (RAW264.7 cells [4]) | off-target activation effect on AR (AR) | off-target activation effect on PR (PR) | off-target activation effect on MR (MR)
1 | C[C@@H]1C[C@H]2[C@@H]3CCC4=CC(=O)C=C[C@]4(C)[C@@]3(F)[C@@H](O)C[C@]2(C)[C@@]1(O)C(=O)CO [Dex, dexamethasone] | 14 ± 2.19 nM | 48.8 ± 7.1 nM | promoted the translocation of GR from the cytoplasm to the nucleus | 117 | downregulated only by HT-15 but not Dex | strong activation effects | strong activation effects | strong activation effects
2 | CC(C)[C@H](NC(=O)C(C)(F)F)[C@H](Oc1ccc2c(cnn2-c2ccc(=O)n(C)c2)c1)c1ccccc1 [Azd9567] |  |  | promoted the translocation of GR from the cytoplasm to the nucleus |  |  |  |  | 
